Screens: PubChem BioAssay, several laboratories
Most compounds without a hit are left out; they make up all but 2.1% or so of the library.
Runt-CBFb FRET – inhibitors of human RUNX1 Runt domain binding to CBFb; 220,000 tested, 0.46% active; Q01196+Q13951; Cerulean-Runt/Venus-CBFb FRET ratio 530/480, 1 h; inhibition, % at 20 µM; AID 1496;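 active means inhibition over about 50% at 20 µM in the single-dose screen, limit read from the data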;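 further: 0% = DMSO wells and 100% = excess unlabeled CBFb competitor control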
Target sequence (Q01196 whole entry, looked up, the tested form may be a part): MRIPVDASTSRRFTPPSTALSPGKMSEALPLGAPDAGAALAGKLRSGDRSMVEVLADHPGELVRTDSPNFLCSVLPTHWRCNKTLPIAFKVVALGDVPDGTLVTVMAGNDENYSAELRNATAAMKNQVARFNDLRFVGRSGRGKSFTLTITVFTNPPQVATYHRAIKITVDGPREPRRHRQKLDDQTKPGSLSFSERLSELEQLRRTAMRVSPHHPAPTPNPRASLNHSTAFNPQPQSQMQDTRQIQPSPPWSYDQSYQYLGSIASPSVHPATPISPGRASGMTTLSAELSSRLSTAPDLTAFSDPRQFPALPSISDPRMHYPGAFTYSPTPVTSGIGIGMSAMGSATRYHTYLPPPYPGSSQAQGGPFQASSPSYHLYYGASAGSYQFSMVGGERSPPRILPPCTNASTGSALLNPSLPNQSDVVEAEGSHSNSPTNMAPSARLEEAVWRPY
Target sequence (Q13951 whole entry, looked up, the tested form may be a part): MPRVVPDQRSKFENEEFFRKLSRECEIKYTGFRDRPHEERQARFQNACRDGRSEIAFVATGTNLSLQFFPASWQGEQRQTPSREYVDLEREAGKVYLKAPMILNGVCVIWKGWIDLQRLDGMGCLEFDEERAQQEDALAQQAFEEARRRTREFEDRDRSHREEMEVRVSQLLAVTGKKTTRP
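Assay system: Cerulean-Runt domain fusion protein, energy donor; Signal: fluorescence energy transfer, 422 nm excitation, 530/480 nm emission; Timing: 1 h compound exposure, room temperature; Control set: unlabeled CBFb; Medium: Tris buffer pH 7.5 with salts and BSA; Compound: single test concentration of 20 µM, 1% DMSO final; Probe or stimulus: Venus-CBFb 100 nM.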
Runt-SMMHC FRET – Runt domain-CBFb-SMMHC interaction inhibition | Q01196+Q13951 | Cerulean-Runt/Venus-CBFb-SMMHC FRET ratio 530/480, 1 h | inhibition, % at 20 µM | 220,000 tested, 0.74% active | AID 1434;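 active means mean inhibition across duplicate retests at 20 µM reaching about 50%, limit read from the data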;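 further: 0% = DMSO wells and 100% = wells with excess untagged CBFb-SMMHC; inhibitors lower the FRET ratio by blocking Runt binding to CBFb-SMMHC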
RanGTP-Imp inh – disruptors of Ran-importin-beta complex formation – biochemical, FRET, CFP-Ran, YFP-importin-beta, homogeneous, primary screen; cell-free CFP-Ran/YFP-importin-beta FRET ratio; inhibition, % (no concentration beside the values); 300,000 tested, 1.1% active; AID 2216;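 active means more than half of the replicate wells show a fall in the fluorescence ratio signal beyond about 16%, limit read from the data, passing the limit was not always enough; inconclusive means exactly half of the replicate wells pass the set limit; inactive means fewer than half of replicates pass the limit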;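 further: 0% = DMSO wells and 100% = Ran loaded with GDP instead of GTP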
Calpain2 inh – inhibitors of pig calpain II; 220,000 tested, 0.37% active; AID 1236; inhibition, % at 16 µM; purified calpain II, fluorogenic peptide substrate, 30 min;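 active means inhibition above about 50%, limit read from the data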
FAS-TE inh – inhibitors of human fatty acid synthase thioesterase domain; P49327; recombinant FAS-TE, OMFH fluorogenic substrate, fluorescence endpoint; inhibition, % at 15 µM; 360,000 tested, 0.67% active;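 active means compounds whose normalised, plate-corrected inhibition of enzyme fluorescence in the single-dose primary screen is 50% or more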;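 further: 0% = DMSO with enzyme and 100% = substrate without enzyme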
An asterisk follows results filed as active; i = inactive; u = inconclusive; x = not tested or not shown.

SMILES	Runt-CBFb FRET	Runt-SMMHC FRET	RanGTP-Imp inh	Calpain2 inh	FAS-TE inh
COc1ccc2c(c1)NC(c1ccc(N(C)C)cc1)c1cccn1-2 (centres undefined)	21.2	47.3	41.6*	-12.6	2.0
O=C(NN=C(Cc1ccccc1)Cc1ccccc1)C1CC1	1.9	-8.2	34.3*	-17.6	-2.1
CC1=CC2=NC(=O)/C(=C\c3cn(C)c4ccccc34)C(=N)N2O1	3.4	87.0*	50.4*	-142.9	-2.8
Cc1ccc(NC(=O)C(c2ccccc2)N2CCN(CC(=O)NC3CC3)CC2)cc1 (centres undefined)	x	x	x	x	-0.9
Fc1ccc(NC(=S)NCc2cccnc2)cc1	0.2	-4.7	93.3*	6.0	-1.3
COc1ccc(S(=O)(=O)N2CCCCC2)cc1NC(=O)c1cnc(C)cn1	x	x	x	x	-1.1
CCCc1cc(=O)oc2cc(OCC(=O)NCC3CCC(C(=O)O)CC3)ccc12 (centres undefined)	x	x	9.3	x	-4.5
CCOC(=O)c1ccc(N/C=C\C(=O)c2cccc(OC)c2)cc1	-5.4	-11.2	1.4	-155.3	10.6
C/C(=N/NC(=O)c1ccccc1)c1ccc(NC(=O)C(F)(F)F)cc1	-0.3	-0.8	30.7*	4.2	-7.8
CC(C)N(Cc1ccccc1)C(=O)COC(=O)C1CCCCC1	x	x	x	x	0.7
COc1ccc2[nH]c3c(c2c1)CCN1C(=O)C(CC(=O)NC/C=C(\C)CCC=C(C)C)C[C@H](C(=O)N2CCOCC2)[C@@]31CCC1CCCC1 (some centres undefined)	x	x	x	x	4.7
Cc1ccc(NC(=O)c2sc3ncn(CC(=O)N4CCOCC4)c(=O)c3c2C)c(Br)c1	x	x	7.6	x	-4.5
Cc1ccc(C)c(NC(=O)/C(C#N)=C/c2cn(CC(=O)NCc3ccco3)c3ccccc23)c1	-47.4	43.7	97.7*	30.1	-2.4
COc1ccc(-c2oc3cc(O)c(OC)c(O)c3c(=O)c2OC)cc1O	x	x	x	x	-0.9
COc1cc2ccc(=O)oc2c(O)c1OCC=C(C)C	61.0*	62.5*	9.1	-173.1	-5.8
NC(=O)c1ccccc1NC(=O)/C=C/c1ccccc1	0.3	4.5	-1.2	-16.2	-5.9
CCOc1ncccc1C(=O)OCc1csc(CC(=O)Nc2ccccc2C)n1	x	x	x	x	-3.2
Nc1c(C(=O)NCc2ccco2)c2nc3ccccc3nc2n1CCc1ccccc1F	30.5	x	50.2*	-490.8	15.0
CCCCOc1ccc(C(=O)N/C(=C\c2cccc([N+](=O)[O-])c2)C(=O)OC(C)C)cc1	-2.8	4.4	0.1	51.5*	36.7
Nc1nc2ccccc2n1C(=O)c1ccc(F)cc1	-0.9	1.6	-2.1	-15.1	-5.9
Cc1ccc2nc(C)cc(C(=O)N3CCCC(N4CCN(c5ccccc5C)CC4)C3)c2c1 (centres undefined)	x	x	-0.3	x	0.6
Brc1ccc(CSc2nnc(Cc3c[nH]c4ccccc34)o2)cc1	-0.6	3.3	2.2	69.5*	30.7
CCCCN(C)CC(O)Cn1cc(/C=C/C(=O)c2cccs2)c2ccccc21 (centres undefined)	-103.9	-61.8	-26.5	0.1	-12.6
Cc1cccc(NC(=S)N(Cc2cccs2)Cc2cc3cc(C)ccc3[nH]c2=O)c1	-0.8	1.1	2.3	14.2	23.9
O=c1cc(N2CCCCC2)nc2n1CCCS2	-0.8	0.5	158.9*	-1.6	-7.4
SMILES	Runt-CBFb FRET	Runt-SMMHC FRET	RanGTP-Imp inh	Calpain2 inh	FAS-TE inh
N#CC(C#N)=C1C=CC=CN1/C(=C\c1ccccc1)C(=O)c1cccs1	23.9	40.5	27.5*	-106.5	-0.2
O=C(Cc1cccs1)NCCc1csc(-c2ccccc2)n1	-0.7	-1.2	-1.6	-24.0	-2.8
CCOc1ccc(NC(=O)C2C3C=CC4(O3)C2C(=O)N(Cc2cccnc2)C4C(=O)NC2CCCCC2)cc1 (centres undefined)	x	x	-12.0	x	-6.1
Cc1nn(C(=O)c2cccs2)c(C)c1CN1C(=O)c2ccccc2C1=O	-1.8	-1.1	1.4	-15.4	-1.7
O=C(NNc1ccc([N+](=O)[O-])cc1)C1C2CCCCC21 (centres undefined)	-4.2	0.1	2.2	-17.8	14.3
CN(C)C(=O)CCc1ccc2c3c([nH]c2c1)[C@]1(CCC2CCCC2)[C@@H](C(=O)N2CCOCC2)C[C@H](CC(=O)NCCc2ccccn2)C(=O)N1CC3	x	x	x	x	14.5
OCCCNC(=S)Nc1ccc2nc(-c3ccccn3)c(-c3ccccn3)nc2c1	-2.3	-17.2	36.0*	-159.6	-9.3
COc1ccc(CN(C)C(=O)c2ccc3c(=O)n4c(nc3c2)CCC4)c(OC)c1	x	x	x	x	-5.2
COc1cccc(NC(=O)C(=O)NCCCN2CCCC2=O)c1	x	x	-1.9	x	-9.4
COc1ccc(N(CC(=O)N2CCN(c3cccc(C)c3C)CC2)S(=O)(=O)c2c(C)noc2C)cc1	x	x	-1.5	x	27.3
Cn1nc(C(=O)Nc2ccc(S(=O)(=O)N3CCCCC3)cc2)c2ccccc2c1=O	-3.1	-3.9	3.9	51.4*	20.1
CCc1ccc2nc(NC(=O)Cn3cnc4ccccc4c3=O)sc2c1	4.1	3.1	2.2	72.0*	-2.9
CN(C)c1cc(=O)n2c(n1)SCCC2	x	-1.9	71.7*	-14.6	-6.0
CCn1nc(NC(=O)C(C)C)c2cc3ccc(C)cc3nc21	x	x	8.1	x	-1.8
N#CC1=C(N)Oc2cc(N)ccc2C1c1cccc(F)c1 (centres undefined)	x	x	38.2*	x	0.2
O=C(COc1ccc(Cl)cc1)Nc1nc(-c2ccc(S(=O)(=O)N3CCOCC3)cc2)cs1	0.9	2.6	-4.4	-181.1	63.4*
CN(C)c1ccc(C2C3C(=O)NC(=O)C3ON2c2ccc(Cl)cc2)cc1 (centres undefined)	5.7	2.2	22.0*	-23.5	5.0
N#Cc1c(NC(=O)c2cccc(S(=O)(=O)Nc3ccc(C(=O)O)cc3)c2)sc2c1CCCC2	3.4	-0.6	-4.4	51.9*	4.9
Clc1ccc2nc(-c3ccccn3)c(Nc3ccc4c(c3)OCO4)n2c1	2.6	4.4	-3.3	56.0*	12.3
O=C(c1ccc2nc(-c3ccco3)c(-c3ccco3)nc2c1)N1CCN(c2ccccc2)CC1	12.3	-12.3	23.2*	-342.1	21.1
C/C(=N\Nc1nc2ccccc2s1)c1cccs1	-3.2	2.1	22.4*	2.7	28.1
N#C/C(=C\c1c(Cl)cccc1Cl)c1nc2ccccc2[nH]1	0.7	-2.0	8.4	-4.4	26.4
N=c1c(C(=O)NCc2ccco2)cc2c(=O)n3ccccc3nc2n1Cc1ccc(Cl)cc1	65.9*	-15.6	125.6*	x	12.9
Cc1c(O)ccc(C(=O)CN2CCN(c3ccccc3)CC2)c1O	x	x	3.5	x	-3.2
COc1ccccc1CNS(=O)(=O)c1c(C(=O)N2CCCCC2)c(C)n(C)c1C	x	x	2.9	x	-7.4
SMILES	Runt-CBFb FRET	Runt-SMMHC FRET	RanGTP-Imp inh	Calpain2 inh	FAS-TE inh
CCOc1ccc(/C=C2\CCCc3c2nc2ccccc2c3C(=O)O)cc1OC	x	x	29.0*	x	-142.3
O=C(Nc1cccc(C(F)(F)F)c1)c1ccc2nc(-c3ccco3)c(-c3ccco3)nc2c1	1.2	-13.2	46.6*	-49.4	3.3
CCCCCCCCCCCCCCCCn1cc[n+](CC(C)=O)c1	-3.6	2.0	x	53.8*	-98.7
COc1ccc(OC)c(C2C(C#N)=C(N)Oc3cc(N)ccc32)c1 (centres undefined)	30.2	32.9	46.7*	-31.6	-5.9
NC(=O)c1ccc(-n2nnnc2Oc2ccccc2C(=O)N2CCOCC2)cc1	-0.1	-3.3	3.7	51.0*	-6.1
O=C(c1ccco1)N1CCCC(N2CCN(c3cccc(C(F)(F)F)c3)CC2)C1 (centres undefined)	x	x	-0.3	x	2.8
